We go through 18 molecules from ChEMBL document CHEMBL1138124, “Novel sulfonanilide analogues suppress aromatase expression and activity in breast cancer cells independent of COX-2 inhibition” (J Med Chem, 2006).

Each structure is given as a SMILES string. Activity calls are given as the source filed them. The calls are words filed in the database; no cut-off is given here.

One series has as its system SK-BR-3. Briefly: Reduction in CYP19 mRNA expression in SKBr3 cells after 24h exposure to 25uM relative to control. Format: functional, cell-based. The settings on record: Homo sapiens. Summed up:
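SK-BR-3 cells were exposed 24 h to 25 µM agent or vehicle and total RNA isolated. DNase-treated RNA (2 µg) was reverse transcribed with random hexamers. CYP19 transcripts were quantified by real-time PCR (50 cycles, 95 °C 15 s / 60 °C 1 min), with 18S rRNA as housekeeping reference, relative to vehicle control.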

For another series, the system named is MDA-MB-231. Briefly: Reduction in PGE2 levels in MDA-MB-231 cell. Format: functional, cell-based. The following applies: Homo sapiens. The essentials:
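MDA-MB-231 cells in phenol red-free MEM with 10% FBS were plated at 15 × 10^4 per dish, adhered overnight, then serum-starved 24 h. They were then treated 24 h at 37 °C with 25 µM agent or DMSO. PGE2 in the medium was measured by ELISA and normalized to total protein from NaOH extracts; mean ± SEM, n = 6.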

In the next series the target is T1, Aromatase (Homo sapiens, UniProt P11511).
T1 sequence (P11511 whole entry): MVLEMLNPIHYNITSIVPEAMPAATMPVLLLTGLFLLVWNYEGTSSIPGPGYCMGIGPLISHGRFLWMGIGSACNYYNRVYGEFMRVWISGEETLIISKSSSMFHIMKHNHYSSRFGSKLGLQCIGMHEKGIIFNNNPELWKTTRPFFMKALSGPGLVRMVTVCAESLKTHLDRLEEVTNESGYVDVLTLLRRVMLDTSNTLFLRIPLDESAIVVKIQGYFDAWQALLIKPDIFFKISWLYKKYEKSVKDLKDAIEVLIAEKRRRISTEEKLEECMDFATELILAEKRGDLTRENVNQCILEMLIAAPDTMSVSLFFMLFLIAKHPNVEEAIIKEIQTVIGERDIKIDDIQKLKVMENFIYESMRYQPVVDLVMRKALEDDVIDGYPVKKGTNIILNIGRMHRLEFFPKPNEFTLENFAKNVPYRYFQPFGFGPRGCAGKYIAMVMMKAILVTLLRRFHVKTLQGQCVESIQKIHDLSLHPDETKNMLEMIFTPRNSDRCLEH
The series is described as follows: Inhibition of aromatase activity in human placental microsomes at 5 uM. On the set-up: species or system Placenta. Summed up: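 Human term placental microsomes (50 µg protein) incubated with 100 nM [1β-3H]androst-4-ene-3,17-dione for 15 min at 37 °C, compound at 5 µM. Quenched with chloroform; released 3H2O counted. Triplicates, with background taken from boiled microsomes. 50 µM aminoglutethimide served as positive control. Normalized to vehicle; three independent determinations.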

On to `CCC(CC)Oc1cc([N+](=O)[O-])ccc1NS(C)(=O)=O`, for which the result in the series with SK-BR-3 and with MDA-MB-231 was Active. Further, the Inhibition result on Aromatase is given as “Not Active”. In the case of `CC(C)Oc1cc([N+](=O)[O-])ccc1NS(C)(=O)=O`, the Inhibition result on Aromatase is “Not Active”. Same read-out and setting: with `CCCCCCCCCOc1cc([N+](=O)[O-])ccc1NS(C)(=O)=O` the entry was “Not Active”. On the same count and under the same terms, the entry for `CCCOc1cc([N+](=O)[O-])ccc1NS(C)(=O)=O` is “Not Active”; for `CCCCCCCCCOc1cc([N+](=O)[O-])ccc1N(C)S(C)(=O)=O` it is “Not Active”. `CN(c1ccc([N+](=O)[O-])cc1OC1CCCC1)S(C)(=O)=O`: the outcome in the series with MDA-MB-231 was inactive. Moreover, on Aromatase, the Inhibition result is “Not Active”. For `COc1cc([N+](=O)[O-])ccc1N(C)S(C)(=O)=O`, on Aromatase, the Inhibition result is “Not Active”. As for `CN(c1ccc([N+](=O)[O-])cc1OCC1CCCCC1)S(C)(=O)=O`, in the series on MDA-MB-231, the result was inactive. The Inhibition entry at Aromatase is reported as “Not Active”. Turning to `CCCCCCOc1cc([N+](=O)[O-])ccc1NS(C)(=O)=O`, the Inhibition result on Aromatase is given as “Not Active”. Same read-out and setting: with `COc1cc([N+](=O)[O-])ccc1NS(C)(=O)=O` the entry was “Not Active”. Turning to `CS(=O)(=O)Nc1ccc([N+](=O)[O-])cc1OC1CCCCC1` [NS-398], the outcome in the series with SK-BR-3 and in the series on MDA-MB-231 was Active. Also, the Inhibition result at Aromatase was “Not Active”. In the case of `CCC(CC)Oc1cc([N+](=O)[O-])ccc1N(C)S(C)(=O)=O`, the outcome with SK-BR-3 was Active. Moreover, the result with MDA-MB-231 was inactive. The Inhibition entry on Aromatase is “Not Active”. For the molecule `CCCOc1cc([N+](=O)[O-])ccc1N(C)S(C)(=O)=O`, at Aromatase, the Inhibition entry is recorded as “Not Active”. For `CN(c1ccc([N+](=O)[O-])cc1OC1CCCCC1)S(C)(=O)=O`, the outcome in the series with SK-BR-3 was Active. The result in the series with MDA-MB-231 was inactive. Further, the Inhibition result on Aromatase was “Not Active”.

As for `CS(=O)(=O)Nc1ccc([N+](=O)[O-])cc1OC1CCCC1`, in the series with MDA-MB-231, the outcome was Active. For the same molecule, the Inhibition entry at Aromatase was “Not Active”. Take `CC(C)Oc1cc([N+](=O)[O-])ccc1N(C)S(C)(=O)=O`: on Aromatase, the Inhibition entry was “Not Active”. The same measure, in the same setting: with `CCCCCCOc1cc([N+](=O)[O-])ccc1N(C)S(C)(=O)=O` the entry was “Not Active”; with `CS(=O)(=O)Nc1ccc([N+](=O)[O-])cc1OCC1CCCCC1`, “Not Active”.
